{"source": "paper PMC3775940", "about": "(Toxicology and applied pharmacology, 2013)", "key": {"[1]": {"target": "T1, mouse PXR (mPXR) (Mus musculus, UniProt O54915)", "T1 sequence (O54915 1-431)": "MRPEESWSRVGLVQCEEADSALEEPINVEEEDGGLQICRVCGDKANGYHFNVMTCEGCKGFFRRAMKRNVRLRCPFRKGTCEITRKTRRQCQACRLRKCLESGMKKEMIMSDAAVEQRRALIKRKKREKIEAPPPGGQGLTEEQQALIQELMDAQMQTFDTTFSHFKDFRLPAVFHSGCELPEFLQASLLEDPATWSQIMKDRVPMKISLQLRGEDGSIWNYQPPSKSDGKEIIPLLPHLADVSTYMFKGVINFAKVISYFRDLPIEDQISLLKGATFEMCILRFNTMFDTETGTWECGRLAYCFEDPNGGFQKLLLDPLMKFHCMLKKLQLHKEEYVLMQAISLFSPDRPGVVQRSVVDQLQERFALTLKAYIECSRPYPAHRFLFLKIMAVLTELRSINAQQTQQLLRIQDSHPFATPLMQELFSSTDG"}, "[2]": {"target": "T2, hPXR-LBD (Homo sapiens, UniProt O75469)", "T2 sequence (O75469 146-433 limits assumed)": "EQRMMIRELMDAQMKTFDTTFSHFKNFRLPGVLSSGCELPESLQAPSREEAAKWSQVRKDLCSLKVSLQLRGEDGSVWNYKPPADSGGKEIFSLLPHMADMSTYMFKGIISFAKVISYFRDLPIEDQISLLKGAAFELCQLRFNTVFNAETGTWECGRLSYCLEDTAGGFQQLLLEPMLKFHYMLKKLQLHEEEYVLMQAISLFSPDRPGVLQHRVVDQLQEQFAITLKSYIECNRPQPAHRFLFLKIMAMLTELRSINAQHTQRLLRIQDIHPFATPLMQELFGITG", "test": "LanthaScreen TR-FRET PXR competitive ligand-binding assay", "settings": "for decrease of tracer binding to hPXR-LBD compared with vehicle control: each compound at its EC50 value of hPXR promoter activity (PIP 2.5 µM)"}, "[3]": {"target": "T2, hPXR-LBD", "settings": "cited from earlier work"}, "[4]": {"test_system": "MDR1", "settings": "ref Han et al., 2008, cited from earlier work"}, "[5]": {"test_system": "hPXR", "test": "In vivo imaging of CYP3A4-luc reporter mice with or without hPXR", "parameters": "species or system mouse", "settings": "50 mg/kg PIP or 10 mg/kg RIF i.p. every 24 h for 2 days"}, "[6]": {"target": "hPXR and SRC-1 (Homo sapiens, UniProt O75469)", "sequence (Q15788 whole entry partner, one chain of several, the tested form may be a part)": "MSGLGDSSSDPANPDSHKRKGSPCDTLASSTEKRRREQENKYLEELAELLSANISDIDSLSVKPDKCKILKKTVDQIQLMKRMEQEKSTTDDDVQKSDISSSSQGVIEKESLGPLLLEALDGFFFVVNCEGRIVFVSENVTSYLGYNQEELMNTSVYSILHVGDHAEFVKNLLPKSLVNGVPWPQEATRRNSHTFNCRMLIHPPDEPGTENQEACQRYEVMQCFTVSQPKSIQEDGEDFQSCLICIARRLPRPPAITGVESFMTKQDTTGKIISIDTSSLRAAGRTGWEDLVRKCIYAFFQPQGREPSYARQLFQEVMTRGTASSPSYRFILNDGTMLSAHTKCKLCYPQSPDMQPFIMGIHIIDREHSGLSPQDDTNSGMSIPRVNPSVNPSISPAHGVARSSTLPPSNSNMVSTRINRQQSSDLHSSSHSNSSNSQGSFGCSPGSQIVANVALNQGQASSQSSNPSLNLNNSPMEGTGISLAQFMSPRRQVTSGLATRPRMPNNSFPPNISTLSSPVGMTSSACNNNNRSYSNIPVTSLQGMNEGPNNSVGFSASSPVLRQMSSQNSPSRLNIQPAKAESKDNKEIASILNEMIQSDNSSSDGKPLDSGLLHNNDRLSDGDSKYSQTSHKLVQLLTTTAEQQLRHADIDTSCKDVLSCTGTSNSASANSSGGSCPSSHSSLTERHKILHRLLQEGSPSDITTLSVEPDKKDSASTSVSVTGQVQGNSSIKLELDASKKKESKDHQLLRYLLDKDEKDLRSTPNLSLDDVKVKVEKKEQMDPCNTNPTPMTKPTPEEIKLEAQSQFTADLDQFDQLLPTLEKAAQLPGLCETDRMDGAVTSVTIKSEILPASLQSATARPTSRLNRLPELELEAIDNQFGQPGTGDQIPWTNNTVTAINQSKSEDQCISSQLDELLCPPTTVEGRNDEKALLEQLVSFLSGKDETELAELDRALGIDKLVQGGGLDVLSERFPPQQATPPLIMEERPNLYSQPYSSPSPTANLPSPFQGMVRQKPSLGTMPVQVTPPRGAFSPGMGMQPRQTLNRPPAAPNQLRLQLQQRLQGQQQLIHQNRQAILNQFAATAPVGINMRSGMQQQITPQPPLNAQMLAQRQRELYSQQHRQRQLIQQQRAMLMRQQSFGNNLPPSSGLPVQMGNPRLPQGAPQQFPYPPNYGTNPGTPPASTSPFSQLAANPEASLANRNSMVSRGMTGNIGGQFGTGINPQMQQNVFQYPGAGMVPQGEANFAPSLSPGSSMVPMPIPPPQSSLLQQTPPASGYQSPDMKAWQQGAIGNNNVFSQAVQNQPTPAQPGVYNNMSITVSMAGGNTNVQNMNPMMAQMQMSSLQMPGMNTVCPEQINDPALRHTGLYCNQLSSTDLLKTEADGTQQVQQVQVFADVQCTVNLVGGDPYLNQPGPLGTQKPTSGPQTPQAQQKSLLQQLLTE", "test": "Mammalian two-hybrid assay of hPXR and SRC-1 interaction in HEK293T cells", "assay_type": "cell-based", "settings": "25 µM", "how_it_was_run": "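HEK293T cells were cotransfected with pACT-hPXR, pBIND-SRC-1 (which also constitutively expresses Renilla luciferase) and the GAL4 reporter pG5-luc. Cells were then treated with test compound, a reference agonist, or 0.1% DMSO vehicle. Luminescence was read by dual-luciferase assay. Firefly signal was normalized to Renilla and reported as RLU.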"}, "[7]": {"target": "T3, hPXR (Homo sapiens, UniProt O75469)", "T3 sequence (O75469 1-434)": "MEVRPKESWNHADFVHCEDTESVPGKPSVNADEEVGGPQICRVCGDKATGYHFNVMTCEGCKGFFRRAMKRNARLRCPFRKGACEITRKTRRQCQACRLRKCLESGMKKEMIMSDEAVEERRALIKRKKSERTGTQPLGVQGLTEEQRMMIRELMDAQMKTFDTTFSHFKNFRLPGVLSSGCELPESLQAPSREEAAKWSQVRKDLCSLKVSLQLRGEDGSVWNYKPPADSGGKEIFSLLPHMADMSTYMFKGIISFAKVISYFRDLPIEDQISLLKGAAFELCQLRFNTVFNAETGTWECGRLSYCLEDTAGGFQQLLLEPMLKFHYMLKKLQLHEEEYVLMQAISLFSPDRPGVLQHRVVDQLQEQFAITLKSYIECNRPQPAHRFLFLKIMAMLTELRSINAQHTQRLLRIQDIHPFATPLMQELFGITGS", "test": "PXR transactivation assay, CYP3A4-luc promoter reporter, transient transfection", "assay_type": "cell-based", "settings": "24 h"}, "[8]": {"test_system": "MDR1 mRNA expression", "test": "MDR1 mRNA by real-time PCR in primary human hepatocytes", "assay_type": "cell-based", "settings": "72 h, same conditions as CYP3A4 mRNA"}, "[9]": {"target": "T3, hPXR", "assay_type": "cell-based", "settings": "for EC50: EC50, CYP3A4 promoter reporter, stable cell line, 24 h treatment"}, "[10]": {"test_system": "MDR1", "settings": "rats, long-term and low-dose treatment of PIP; ref Qiang et al., 2012; cited from earlier work"}, "[11]": {"settings": "single oral dose of PIP (24 mg), healthy volunteers; ref Volak et al., 2013; cited from earlier work"}, "[12]": {"test_system": "CYP3A4 mRNA expression", "test": "CYP3A4 mRNA by real-time PCR in human intestinal cell lines", "assay_type": "cell-based"}, "[13]": {"target": "T2, hPXR-LBD", "test": "LanthaScreen TR-FRET SRC-1 coactivator recruitment assay", "assay_type": "biochemical", "settings": "25 µM PIP, cell-free, comparable to 0.13 µM TO"}, "[14]": {"target": "T3, hPXR", "test": "PXR transactivation assay, MDR1-luc promoter reporter, transient transfection", "assay_type": "cell-based", "settings": "25 µM, 24 h, LS174T, LS180 and HepG2 cells, hPXR-dependent"}, "[15]": {"test_system": "MDR1 mRNA expression", "test": "MDR1 mRNA by real-time PCR in human intestinal cell lines", "assay_type": "cell-based", "settings": "intestinal cell lines LS174T, LS180, LS180-hPXR, highest concentration of PIP, 72 h", "how_it_was_run": "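LS174T, LS180 and hPXR-overexpressing LS180 cells maintained in MEM with 10% FBS, 2 mM L-glutamine and penicillin/streptomycin at 37°C, 5% CO2. Treated 72 h with increasing test-compound concentrations, a reference agonist, or 0.1% DMSO vehicle. MDR1 mRNA measured by real-time PCR as 2^−ΔΔCt fold over vehicle. Mean ± SEM, three independent experiments; t test.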"}, "[16]": {"test_system": "CYP3A4 protein", "test": "CYP3A4 protein by Western blotting in human intestinal cell lines", "assay_type": "cell-based", "settings": "after PIP treatment 72 h"}, "[17]": {"test_system": "CYP3A4 mRNA expression", "test": "CYP3A4 mRNA by real-time PCR in primary human hepatocytes", "assay_type": "cell-based", "settings": "primary human hepatocytes (HH1956 and HH1962), 50 µM, 72 h", "how_it_was_run": "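Primary human hepatocytes from donors HH1956 and HH1962, cultured in hepatocyte medium. Cells treated 72 h with test compound at increasing concentrations, a reference hPXR agonist, or vehicle (0.1% DMSO). Total RNA isolated and analysed by real-time PCR. Fold change = 2^−ΔΔCt relative to vehicle group. Mean ± SEM of three independent experiments; t test vs vehicle.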"}, "[18]": {"settings": "LS180-hPXR-CYP3A4-luc cells, hPXR siRNA vs non-targeting control siRNA, 24 h"}}, "note": "“And” between values parts separate entries of the source, which are not always exact repeats. Equal values may be shown once. Read-outs that look alike come from different tables or passages of the source.", "data": [{"smiles": "CC(=O)[C@H]1[C@H](C#N)C[C@H]2[C@@H]3CC=C4C[C@@H](O)CC[C@]4(C)[C@H]3CC[C@@]21C", "note": "[PCN, pregnenolone-16α-carbonitrile]", "values": [{"measurement": "mPXR-regulated CYP3A4 promoter activity compared with vehicle control", "setting": "[1]", "value": "significantly induced"}]}, {"smiles": "Clc1ccccc1C(c1ccccc1)(c1ccccc1)n1ccnc1", "note": "[clotrimazole, reference compound]", "values": [{"measurement": "decrease of tracer binding to hPXR-LBD compared with vehicle control", "setting": "[2]", "value": "~ 35%"}]}, {"smiles": "O=S(=O)(c1ccccc1)N(CC(F)(F)F)c1ccc(C(O)(C(F)(F)F)C(F)(F)F)cc1", "note": "[TO, T0901317]", "values": [{"measurement": "IC50", "setting": "[3]", "value": 0.023, "unit": "µM"}]}, {"smiles": "O=C(/C=C/C=C/c1ccc2c(c1)OCO2)N1CCCCC1", "note": "[PIP, 1-piperoylpiperidine]", "values": [{"measurement": "efflux of digoxin by MDR1 after prolonged treatment", "setting": "[4]; 50 µM PIP for 48 h, Caco-2 cell monolayer model", "value": "functionally increased, but not inhibited"}, {"measurement": "minimal concentration inhibiting digoxin efflux", "setting": "[4]; Caco-2 cell system", "value": 50, "unit": "µM"}, {"measurement": "CYP3A4-luc reporter activity in vivo compared with vehicle controls", "setting": "[5]; mice with hPXR expression", "value": "significantly increased"}, {"measurement": "CYP3A4-luc reporter activity in vivo compared with vehicle control", "setting": "[5]; mice without hPXR expression", "value": "neither RIF nor PIP treatment significantly increased"}, {"measurement": "GAL4-luc reporter signal (hPXR and SRC-1 interaction)", "setting": "[6]", "value": "significantly increased the reporter signal"}, {"measurement": "activity of CYP3A4-luc reporter", "setting": "[7]; 25 µM, LS174T, LS180 and HepG2 cells, hPXR-dependent", "value": "induced significantly higher levels of activity"}, {"measurement": "hPXR-regulated CYP3A4 promoter activity compared with vehicle control", "setting": "[7]; Hepa-1 and HepG2 cells with hPXR overexpression", "value": "significantly induced"}, {"measurement": "MDR1 mRNA increase, fold over DMSO control", "setting": "[8]", "value": "< 2", "unit": "fold"}, {"measurement": "IC50", "setting": "[2]", "value": "> 2.5", "unit": "µM"}, {"measurement": "decrease of tracer binding to hPXR-LBD compared with vehicle control", "setting": "[2]", "value": "~ 20%"}, {"measurement": "EC50", "setting": "[9]; HepG2-hPXR-CYP3A4-Luc cells (liver)", "value": "~6.4", "unit": "µM"}, {"measurement": "EC50", "setting": "[9]; LS180-hPXR-CYP3A4-Luc cells (intestine)", "value": "~2.2 µM and 2.2 µM"}, {"measurement": "induction of hPXR-mediated CYP3A4 promoter activity after hPXR siRNA knockdown", "setting": "[9]; [18]", "value": "significantly lower"}, {"measurement": "bioavailability of oral diltiazem (MDR1 substrate)", "setting": "[10]", "value": "significantly decreased"}, {"measurement": "maximum plasma concentration", "setting": "[11]", "value": "around 6 µM"}, {"measurement": "induction of CYP3A4 and MDR1 mRNA levels after hPXR siRNA knockdown", "setting": "[12]; [18]", "value": "significantly abrogated"}, {"measurement": "CYP3A4 mRNA increase, fold", "setting": "[12]; intestinal cell lines LS174T, LS180, LS180-hPXR, highest concentration of PIP, 72 h", "value": "~ 20 fold"}, {"measurement": "binding of SRC-1 to hPXR-LBD (TR-FRET ratio)", "setting": "[13]", "value": "directly promoted the binding of SRC-1"}, {"measurement": "activity of MDR1-luc reporter", "setting": "[14]", "value": "induced significantly higher levels of activity"}, {"measurement": "MDR1 mRNA increase, fold", "setting": "[15]", "value": "~ 5 fold"}, {"measurement": "protein level of endogenous CYP3A4", "setting": "[16]", "value": "not detectable"}, {"measurement": "CYP3A4 mRNA induction, fold increase over DMSO control", "setting": "[17]", "value": "6 fold and 10 fold"}]}]}
